According to ChEMBL document CHEMBL3286372, “Design, synthesis and structure-activity relationship of novel semi-synthetic flavonoids as antiproliferative agents” (2014):

Tests used:
Format in all cases: functional
MCF7 = test: Growth inhibition of human MCF7 cells at 10 uM after 48 hrs by sulforhodamine B assay relative to control; settings: MCF7, 48 h, read-out: GI
Procedure, shortened: (§1)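 NCI-60 primary screen at a single dose of 10 µM with 48 h continuous exposure. Growth or viability read by sulforhodamine B protein staining and expressed as percent growth inhibition versus untreated cells.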

[1] = Growth inhibition of human SF539 cells at 10 uM after 48 hrs by sulforhodamine B assay relative to control; settings: SF-539, 48 h, read-out: GI
Procedure, shortened: (§2)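 NCI-60 primary screen at a single 10 µM dose. Continuous 48 h exposure, with growth or viability estimated by sulforhodamine B protein staining. Reported as percent growth inhibition of treated cells relative to untreated growth.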

[2] = Growth inhibition of human MOLT4 cells at 10 uM after 48 hrs by sulforhodamine B assay relative to control; settings: MOLT-4, 48 h, read-out: GI; procedure, shortened: as §2
RPMI-8226 = test: Growth inhibition of human RPMI8226 cells at 10 uM after 48 hrs by sulforhodamine B assay relative to control; settings: RPMI-8226, 48 h, read-out: GI; procedure, shortened: as §2
SR = test: Growth inhibition of human SR cells at 10 uM after 48 hrs by sulforhodamine B assay relative to control; settings: read-out: GI; procedure, shortened: as §2
CAKI-1 = test: Growth inhibition of human CAKI-1 cells at 10 uM after 48 hrs by sulforhodamine B assay relative to control; settings: CAKI-1, 48 h, read-out: GI; procedure, shortened: as §1
HCT-116 = test: Growth inhibition of human HCT116 cells at 10 uM after 48 hrs by sulforhodamine B assay relative to control; settings: HCT-116, 48 h, read-out: GI; procedure, shortened: as §1
Malme-3M = test: Growth inhibition of human MALME-3M cells at 10 uM after 48 hrs by sulforhodamine B assay relative to control; settings: read-out: GI; procedure, shortened: as §1
T47D = test: Growth inhibition of human T47D cells at 10 uM after 48 hrs by sulforhodamine B assay relative to control; settings: read-out: GI; procedure, shortened: as §2
CCRF-CEM = test: Growth inhibition of human CCRF-CEM cells at 10 uM after 48 hrs by sulforhodamine B assay relative to control; settings: read-out: GI; procedure, shortened: as §1
MDA-MB-468 = test: Growth inhibition of human MDA-MB-468 cells at 10 uM after 48 hrs by sulforhodamine B assay relative to control; settings: MDA-MB-468, 48 h, read-out: GI; procedure, shortened: as §2
NCI-H522 = test: Growth inhibition of human NCI-H522 cells at 10 uM after 48 hrs by sulforhodamine B assay relative to control; settings: NCI-H522, 48 h, read-out: GI; procedure, shortened: as §2
[3] = Growth inhibition of human LOXIMVI cells at 10 uM after 48 hrs by sulforhodamine B assay relative to control; settings: LOX IMVI, read-out: GI; procedure, shortened: as §1
SK-MEL-2 = test: Growth inhibition of human SK-MEL-2 cells at 10 uM after 48 hrs by sulforhodamine B assay relative to control; settings: SK-MEL-2, 48 h, read-out: GI; procedure, shortened: as §2
SW-620 = test: Growth inhibition of human SW620 cells at 10 uM after 48 hrs by sulforhodamine B assay relative to control; settings: SW-620, 48 h, read-out: GI; procedure, shortened: as §2
HL-60(TB) = test: Growth inhibition of human HL-60(TB) cells at 10 uM after 48 hrs by sulforhodamine B assay relative to control; settings: HL-60, 48 h, read-out: GI
Procedure, shortened: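 Single-dose primary screen at 10 µM across the NCI 60 panel, 48 h continuous exposure. Growth estimated by sulforhodamine B protein staining and reported as percentage growth inhibition relative to untreated control.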

MDA-MB-435 = test: Growth inhibition of human MDA-MB-435 cells at 10 uM after 48 hrs by sulforhodamine B assay relative to control; settings: MDA-MB-435, 48 h, read-out: GI; procedure, shortened: as §1
[4] = Growth inhibition of human SF295 cells at 10 uM after 48 hrs by sulforhodamine B assay relative to control; settings: SF-295, 48 h, read-out: GI; procedure, shortened: as §2
[5] = Growth inhibition of human NCI-ADR-RES cells at 10 uM after 48 hrs by sulforhodamine B assay relative to control; settings: read-out: GI; procedure, shortened: as §2
U-251 = test: Growth inhibition of human U251 cells at 10 uM after 48 hrs by sulforhodamine B assay relative to control; settings: U-251, 48 h, read-out: GI
Procedure, shortened: (§3)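 NCI-60 primary single-dose screen at 10 µM with continuous 48 h exposure. Cell viability/growth read by sulforhodamine B protein staining. Reported as percent growth inhibition relative to untreated cells.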

[6] = Growth inhibition of human OVCAR3 cells at 10 uM after 48 hrs by sulforhodamine B assay relative to control; settings: OVCAR-3, 48 h, read-out: GI; procedure, shortened: as §2
[7] = Growth inhibition of human UACC257 cells at 10 uM after 48 hrs by sulforhodamine B assay relative to control; settings: UACC-257, 48 h, read-out: GI; procedure, shortened: as §3
[8] = Growth inhibition of human RXF393 cells at 10 uM after 48 hrs by sulforhodamine B assay relative to control; settings: RXF 393, 48 h, read-out: GI; procedure, shortened: as §2
HT-29 = test: Growth inhibition of human HT-29 cells at 10 uM after 48 hrs by sulforhodamine B assay relative to control; settings: HT-29, 48 h, read-out: GI; procedure, shortened: as §1
PC-3 = test: Growth inhibition of human PC3 cells at 10 uM after 48 hrs by sulforhodamine B assay relative to control; settings: PC-3, 48 h, read-out: GI; procedure, shortened: as §2
NCI-H460 = test: Growth inhibition of human NCI-H460 cells at 10 uM after 48 hrs by sulforhodamine B assay relative to control; settings: NCI-H460, 48 h, read-out: GI; procedure, shortened: as §2
TK-10 = test: Growth inhibition of human TK10 cells at 10 uM after 48 hrs by sulforhodamine B assay relative to control; settings: TK-10, 48 h, read-out: GI; procedure, shortened: as §3
[9] = Growth inhibition of human OVCAR8 cells at 10 uM after 48 hrs by sulforhodamine B assay relative to control; settings: OVCAR-8, 48 h, read-out: GI; procedure, shortened: as §2
NCI-H23 = test: Growth inhibition of human NCI-H23 cells at 10 uM after 48 hrs by sulforhodamine B assay relative to control; settings: NCI-H23, 48 h, read-out: GI; procedure, shortened: as §2
IGROV-1 = test: Growth inhibition of human IGROV1 cells at 10 uM after 48 hrs by sulforhodamine B assay relative to control; settings: IGROV-1, 48 h, read-out: GI; procedure, shortened: as §1
K562 = test: Growth inhibition of human K562 cells at 10 uM after 48 hrs by sulforhodamine B assay relative to control; settings: K562, 48 h, read-out: GI; procedure, shortened: as §1
[10] = Growth inhibition of human HOP92 cells at 10 uM after 48 hrs by sulforhodamine B assay relative to control; settings: HOP-92, 48 h, read-out: GI; procedure, shortened: as §1
786-0 = test: Growth inhibition of human 786-0 cells at 10 uM after 48 hrs by sulforhodamine B assay relative to control; settings: 786-0, 48 h, read-out: GI; procedure, shortened: as §1
[11] = Growth inhibition of human UO31 cells at 10 uM after 48 hrs by sulforhodamine B assay relative to control; settings: UO-31, 48 h, read-out: GI; procedure, shortened: as §3
[12] = Growth inhibition of human OVCAR4 cells at 10 uM after 48 hrs by sulforhodamine B assay relative to control; settings: OVCAR-4, 48 h, read-out: GI; procedure, shortened: as §2
[13] = Growth inhibition of human HCT15 cells at 10 uM after 48 hrs by sulforhodamine B assay relative to control; settings: HCT-15, 48 h, read-out: GI; procedure, shortened: as §1
[14] = Growth inhibition of human BT549 cells at 10 uM after 48 hrs by sulforhodamine B assay relative to control; settings: BT-549, 48 h, read-out: GI; procedure, shortened: as §1
SK-MEL-5 = test: Growth inhibition of human SK-MEL-5 cells at 10 uM after 48 hrs by sulforhodamine B assay relative to control; settings: SK-MEL-5, 48 h, read-out: GI; procedure, shortened: as §2

| SMILES | inhibition of growth at 10 µM (MCF7) [%] | inhibition of growth at 10 µM [2] [%] | inhibition of growth at 10 µM (RPMI-8226) [%] | inhibition of growth at 10 µM (SR) [%] | inhibition of growth at 10 µM (CAKI-1) [%] | inhibition of growth at 10 µM (HCT-116) [%] | inhibition of growth at 10 µM (T47D) [%] | inhibition of growth at 10 µM (CCRF-CEM) [%] | inhibition of growth at 10 µM (MDA-MB-468) [%] | inhibition of growth at 10 µM (NCI-H522) [%] | inhibition of growth at 10 µM [3] [%] | inhibition of growth at 10 µM (SK-MEL-2) [%] | inhibition of growth at 10 µM (SW-620) [%] | inhibition of growth at 10 µM (HL-60(TB)) [%] | inhibition of growth at 10 µM (MDA-MB-435) [%] | inhibition of growth at 10 µM [4] [%] | inhibition of growth at 10 µM [5] [%] | inhibition of growth at 10 µM (U-251) [%] | inhibition of growth at 10 µM [6] [%] | inhibition of growth at 10 µM (PC-3) [%] | other results |
| --- | --- | --- | --- | --- | --- | --- | --- | --- | --- | --- | --- | --- | --- | --- | --- | --- | --- | --- | --- | --- | --- |
| COc1ccc(/C=C2\Oc3c(c(OC)c4ccoc4c3Br)C2=O)cc1 | 60 | 67 | 71 | 60 | 61 | 62 |  |  |  |  |  |  |  |  |  |  |  |  |  |  | inhibition of growth at 10 µM [1]: 60% |
| COc1c2c(c(Br)c3occc13)O/C(=C\c1ccc(Cl)cc1)C2=O | 79 | 85 | 91 | 82 | 80 | 83 | 60 | 79 | 80 | 64 | 65 | 84 | 63 | 74 | 82 | 67 | 61 | 62 | 67 | 69 | inhibition of growth at 10 µM (Malme-3M): 65%; inhibition of growth at 10 µM [7]: 61%; inhibition of growth at 10 µM [8]: 78%; inhibition of growth at 10 µM (HT-29): 63% |
| COc1c(C(=O)/C=C/c2ccc(Cl)cc2)c(O)cc2occc12 | 64 |  | 66 | 63 |  |  | 67 | 60 |  |  |  |  |  |  |  |  |  |  |  |  |  |
| C=CCOc1cc2oc(-c3ccc(Cl)cc3)cc(=O)c2c(OC)c1C=O | 85 |  | 96 |  |  | 89 | 72 |  | 91 | 93 | 99 | 75 | 69 | 75 | 73 |  | 78 | 68 | 81 | 76 | inhibition of growth at 10 µM (NCI-H460): 61%; inhibition of growth at 10 µM (TK-10): 73%; inhibition of growth at 10 µM [9]: 66%; inhibition of growth at 10 µM (NCI-H23): 61%; inhibition of growth at 10 µM (IGROV-1): 62%; inhibition of growth at 10 µM (K562): 76%; inhibition of growth at 10 µM [10]: 97%; inhibition of growth at 10 µM (786-0): 65%; inhibition of growth at 10 µM [11]: 74% |
| C=CCOc1cc2oc(-c3ccc(OC)cc3)cc(=O)c2c(OC)c1C=O |  |  |  |  |  |  |  |  |  |  |  |  |  |  |  |  |  |  |  |  | inhibition of growth at 10 µM [10]: 66% |
| COc1c2ccoc2c(Br)c2oc(-c3ccc(Cl)cc3)cc(=O)c12 |  |  |  |  |  |  |  |  |  |  |  |  |  |  |  |  |  |  |  |  | inhibition of growth at 10 µM [12]: 72% |
| COc1ccc(-c2cc(=O)c3c(OC)c4ccoc4cc3o2)cc1 |  |  |  |  |  |  |  |  |  |  |  |  |  |  |  | 60 |  | 62 |  |  | inhibition of growth at 10 µM [11]: 62% |
| COc1ccc(/C=C/c2cc(=O)c3c(OC)c4ccoc4c(Br)c3o2)cc1 |  |  |  |  |  |  |  |  |  | 62 |  |  |  |  |  |  |  |  |  |  |  |
| COc1c2c(c(Br)c3occc13)O/C(=C\c1ccccc1)C2=O | 84 | 85 | 94 | 79 | 87 | 77 |  | 79 | 93 | 62 | 65 | 88 | 60 | 64 | 74 | 65 | 79 | 73 | 86 | 66 | inhibition of growth at 10 µM [1]: 75%; inhibition of growth at 10 µM (NCI-H460): 83%; inhibition of growth at 10 µM [13]: 60%; inhibition of growth at 10 µM (TK-10): 61%; inhibition of growth at 10 µM [9]: 70%; inhibition of growth at 10 µM [14]: 66%; inhibition of growth at 10 µM (NCI-H23): 78%; inhibition of growth at 10 µM [8]: 93%; inhibition of growth at 10 µM (HT-29): 72%; inhibition of growth at 10 µM (SK-MEL-5): 67% |
| COc1ccc(/C=C/c2oc3c(OC)c4occc4c(OC)c3c(=O)c2CN2CCOCC2)cc1 |  | 66 | 61 |  |  |  |  | 87 |  |  |  |  |  |  |  |  |  |  |  |  | inhibition of growth at 10 µM (SK-MEL-5): 84% |
